Test results: the RNAGym collection of RNA variant scans (doi:10.1126/science.aae0568)
Variants at the floor of the assay were thinned out.

B1: tRNA (parent)
chain: GUUCCGUUGGCGUAAUGGUAACGCGUCUCCCUCCUAAGGAGAAGACUGCGGGUUCGAGUCCCGUACGGAACG

Variants of: B1
Assay: yeast fitness relative to wild type (ratio to wild type); higher = fitter; tRNA-Arg(CCU), competitive growth, 37 C, YPD
In short: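 Amplicons of the tRNA-Arg(CCU) gene were sequenced, 100-nucleotide paired-end, from the start population and from each end population of a pooled yeast competition. The competition, in six parallel replicates, lasted 24 hours in YPD at 37°C. Fitness relative to wild type was calculated from changes in genotype frequencies. Genotypes had to have ≥ 100 starting reads, and estimates < 0.5 were set to 0.5.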

Variant | yeast fitness
C5G C11U A37C A57G | ≤ 0.5
C5G A21G C27G C34G A43C C46G A70G | 0.561
C5G A37C C61U | ≤ 0.5
C5G A37C A69C | 0.511
C5G C11A A15G G18A C30G U54C | ≤ 0.5
C5G A20U G51C | ≤ 0.5
C5G A21G C62U | 0.677
C5G A20G U53A G67A | ≤ 0.5
C5G A40C U53G C60A | ≤ 0.5
C5G C11U A14U A37U A45C | ≤ 0.5
C5G A37U | 0.726
C5G A37C | 0.731
C5G A20G C34A A40U | ≤ 0.5
C5G C11G A15U C55A | ≤ 0.5
C5G C11A C22G A36U G63A | ≤ 0.5
C5G C11U C30U A36C G58A G67C | ≤ 0.5
C5G A20U C30U C62U | ≤ 0.5
C5G A21U C55U | 0.6
C5G A37C G51C A57G | 0.598
C5G C11G U35G A42G G56C | ≤ 0.5
C5G C11U A37C U64C | 0.609
C5G A45C A70C | 0.725
C5G C11G C24U C62A | 0.584
C5G A36U G52C G67U A69U | ≤ 0.5

Variant | yeast fitness
C5G A36G A43U A69C | 0.655
C5G C11G C30U C31U A57G | 0.8
C5G A40U C62U | ≤ 0.5
C5G A37G C46G C61A | ≤ 0.5
C5G A20G A42G C66G | ≤ 0.5
C5G A42G C60G C61G | 0.669
C5G A21C A69C | ≤ 0.5
C5G A20U U54A | ≤ 0.5
C5G C11U A37U | ≤ 0.5
C5G A37U G67A | ≤ 0.5
C5G A21G U59A A69C A70C | ≤ 0.5
C5G C11A A21G | 0.581
C5G A21C G39A | ≤ 0.5
C5G C11G A15U A70U | ≤ 0.5
C5G A70G | 0.848
C5G A21C | 0.636
C5G A36U U54C | ≤ 0.5
C5G A20G A36C | 0.52
C5G A20G A42U | 0.66
C5G C11U A42G C49U A69C A70G | ≤ 0.5
C5G A42C G48A | 0.587
C5G A21U C29A | 0.631
C5G C11U A70C | ≤ 0.5
C5G A37C G38A C60G | ≤ 0.5

Variant | yeast fitness
C5G A42C G68U | 0.593
C5G A21C A45U C46U | ≤ 0.5
C5G C11U A42G C49U C66U G67A | ≤ 0.5
C5G A21G U28C U32C A65U G68A | ≤ 0.5
C5G C11U G48C C49A A57C | ≤ 0.5
C5G A40C A70G | 0.543
C5G C11U A37C C49U C60A C66G | 0.685
C5G A20U G25A G41A C55G | ≤ 0.5
C5G A20G A36C G63A | ≤ 0.5
C5G C11U G17A A20C C49G | ≤ 0.5
C5G A42G A70C | 0.805
C5G A21G C22U | 0.689
C5G A42G U54A | 0.639
C5G A20G C22G C29G G63C A69U | 0.527
C5G C11G A21C U28G C66U | 0.605
C5G A43U A65C | 0.557
C5G A43U A69U | 0.62
C5G A21U C49U | ≤ 0.5
C5G A45C C66G | ≤ 0.5
C5G A20G A36C G50A G51A A69C | ≤ 0.5
C5G A21C C29U C31G A43U A65U | ≤ 0.5
C5G A36U C61U A65C G67A G68A | ≤ 0.5
C5G A21G U26C C27G G48C G67A | 0.531
C5G A21G U32C C62U A65U G68A | ≤ 0.5

Variant | yeast fitness
C5G A45G A69U | 0.688
C5G A37G C46G A57G | ≤ 0.5
C5G A20U C46A A57U | ≤ 0.5
C5G A37C G38A | 0.562
C5G C11A A20U C29A A37C | ≤ 0.5
C5G C11A C29G C33U G50A | ≤ 0.5
C5G A20G C31A | ≤ 0.5
C5G C11U G67C | 0.699
C5G A36G A40C | 0.683
C5G C11G C30U C31U A57G G63A | ≤ 0.5
C5G A37G G41C | ≤ 0.5
C5G A37C G51A U53C C62A | ≤ 0.5
C5G A43G | 0.746
C5G C11G G44A G50C U54C C61U A69U A70C | ≤ 0.5
C5G A40G U54A | 0.579
C5G A20U C66U A69U | ≤ 0.5
C5G A21C C33G | ≤ 0.5
C5G A21C C33U | 0.535
C5G A21G U64C | 0.723
C5G C11A U26C A40U U64C | ≤ 0.5
C5G A36G A45G G51C C61A | ≤ 0.5
C5G A69G | 0.902
C5G A69C | 0.932
C5G A69U | 0.894

Variant | yeast fitness
C5G A21U C29U A37U A43G C66G | ≤ 0.5
C5G C11G A14C U35G A45C U47C U64A | ≤ 0.5
C5G C11A A14G G25C C29G C60U | ≤ 0.5
C5G A45U C61U C66U | ≤ 0.5
C5G A43U G48C | 0.602
C5G A20U A37G | ≤ 0.5
C5G A45C C46U | 0.643
C5G C11U C60G | ≤ 0.5
C5G A43C G48C U64C | ≤ 0.5
C5G A20U U28G | ≤ 0.5
C5G A20U G41C | ≤ 0.5
C5G C11G C62U | ≤ 0.5
C5G A37U A43C A65U | ≤ 0.5
C5G A40C G52A C62U | ≤ 0.5
C5G A42U G67A | 0.532
C5G C11U A37C A43G G50A | ≤ 0.5
C5G A43G G56A C61G C62A | ≤ 0.5
C5G C11G A14U A15U G56A U59G | ≤ 0.5
C5G A40U G58C | 0.732
C5G C11G G12A A37C G50A | 0.533
C5G A43G A69U | 0.762
C5G A36U C62U | ≤ 0.5
C5G A40G A57G | ≤ 0.5
C5G A20U C31G | ≤ 0.5

Variant | yeast fitness
C5G A65G | 1
C5G C11U C61G | ≤ 0.5
C5G A36C G41C | ≤ 0.5
C5G C11G A70U | ≤ 0.5
C5G C11U G25C G52U A70C | ≤ 0.5
C5G A20U A70C | 0.68
C5G C11U A37C C49U | 0.609
C5G A45C | 0.85
C5G C11A A15G G18A A42U | ≤ 0.5
C5G C11A A14G G25C C29G A70G | ≤ 0.5
C5G A42G A69C | 0.568
C5G A40U G44A C61A | 0.567
C5G A37U C46U A69C | ≤ 0.5
C5G C11G C34U C55U G67C | ≤ 0.5
C5G A20G A40G G44A C46G A65C | ≤ 0.5
C5G C11U G25A | 0.787
C5G A20G A40G G44A C46G A70C | ≤ 0.5
C5G C11U A37C C49U C60A | 0.557
C5G A37U C49G | ≤ 0.5
C5G C11A | 0.609
C5G A36U G67A | 0.571
C5G A20U A21G C22G U35A G44A C55U C60G U64A G67A | 0.649
C5G A21G A45U G56A | 0.753
C5G A21C C24U C33U | ≤ 0.5

Variant | yeast fitness
C5G A20G C30A C34G | ≤ 0.5
C5G A20U G25A G41A C55G U64G | 0.534
C5G A42G C61A G63C | ≤ 0.5
C5G A20U C46U | 0.601
C5G A21G U32C | 0.63
C5G A21G C30U A40U | ≤ 0.5
C5G A21U C33U G50A | 0.835
C5G A57G | 0.882
C5G A57U | 0.735
C5G A36G G68U | 0.525
C5G A36G G68C | 0.596
C5G A36U | 0.583
C5G A36C | 0.772
C5G A36G | 1.01
C5G A20G C22G C29G | ≤ 0.5
C5G A21C A45G | 0.512
C5G C11U A42G C49U A70U | 0.588
C5G C11A A14G G25C U28C C29G | ≤ 0.5
C5G A40C U59A | ≤ 0.5
C5G A69C A70G | 0.692
C5G A57G C66A | 0.564
C5G A20G C22G C29G G63A | ≤ 0.5
C5G A20G C22G C29G G63C | ≤ 0.5
